Results from ChEMBL document CHEMBL1629527, “In vitro antifungal activities of bis(alkylpyridinium)alkane compounds against pathogenic yeasts and molds” (Antimicrob Agents Chemother, 2010).

Experiments:
[1] = test system: Cryptococcus neoformans; experiment: Antifungal activity against Cryptococcus neoformans after 24 to 72 hrs by broth microdilution method; assay type: functional
Summary of the method: (§1)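 Broth microdilution MIC per CLSI M27-A3 (yeasts) or M38-A2 (molds). RPMI 1640 with L-glutamine, without bicarbonate, buffered to pH 7.0 with 0.165 M MOPS. Final test range for the compounds was 0.175–87.5 μM. Incubation at 35°C with visual reading at 24–72 h. MIC was the lowest concentration giving 100% inhibition versus the growth control (azoles 50% or 100%, by organism). Each isolate was run in duplicate in two independent experiments.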

[2] = test system: Candida tropicalis; experiment: Antifungal activity against Candida tropicalis after 48 to 72 hrs; assay type: functional
Summary of the method: (§2)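 MFC: after the MIC read, 30-μl aliquots from each well without visible growth were plated onto Sabouraud dextrose agar and incubated at 35°C. Reading was at 48–72 h for yeasts and up to 7 days for molds. MFC was the lowest concentration with no colonies.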

[3] = test system: Candida parapsilosis; experiment: Antifungal activity against Candida parapsilosis after 48 to 72 hrs; assay type: functional; summary of the method: as §2
[4] = test system: Pichia kudriavzevii; experiment: Antifungal activity against Candida krusei after 48 to 72 hrs; assay type: functional; summary of the method: as §2
[5] = test system: Meyerozyma guilliermondii; experiment: Antifungal activity against Candida guilliermondii after 48 to 72 hrs; assay type: functional; summary of the method: as §2
[6] = test system: Clavispora lusitaniae; experiment: Antifungal activity against Candida lusitaniae after 48 to 72 hrs; assay type: functional; summary of the method: as §2
[7] = test system: Cryptococcus neoformans; experiment: Antifungal activity against Cryptococcus neoformans after 48 to 72 hrs; assay type: functional; summary of the method: as §2
[8] = test system: Cryptococcus gattii species complex; experiment: Antifungal activity against Cryptococcus gattii after 48 to 72 hrs; assay type: functional, Cryptococcus bacillisporus; summary of the method: as §2
[9] = Toxicity against human erythrocytes assessed as hemolysis; assay type: cell-based, Erythrocyte
[10] = test system: Rhizopus arrhizus; experiment: Antifungal activity against Rhizopus oryzae 05-203111 after 48 to 72 hrs; assay type: functional
Summary of the method: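 After the broth microdilution MIC read, suspension from every well without visible growth was plated onto Sabouraud dextrose agar and incubated at 35°C, up to 7 days for molds. MFC was taken as the lowest drug concentration with no colonies.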

[11] = test system: Candida albicans; experiment: Antifungal activity against Candida albicans after 24 to 72 hrs by broth microdilution method; assay type: functional
Summary of the method: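 CLSI M27-A3 broth microdilution for yeasts in RPMI 1640 with L-glutamine and no bicarbonate, buffered with 0.165 M MOPS to pH 7.0. Compounds were dissolved in water and tested at 0.175–87.5 μM final, 35°C. MIC was read visually at 24–72 h as 100% inhibition versus growth control. For MFC, 30 μl from clear wells went onto SDA at 35°C for 48–72 h, reading the lowest concentration without colonies. Duplicates, two independent runs.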

[12] = test system: Candida tropicalis; experiment: Antifungal activity against Candida tropicalis after 24 to 72 hrs by broth microdilution method; assay type: functional; summary of the method: as §1
[13] = test system: Nakaseomyces glabratus; experiment: Antifungal activity against Candida glabrata after 24 to 72 hrs by broth microdilution method; assay type: functional; summary of the method: as §1
[14] = test system: Candida parapsilosis; experiment: Antifungal activity against Candida parapsilosis after 24 to 72 hrs by broth microdilution method; assay type: functional; settings: Lodderomyces parapsilosis; summary of the method: as §1
[15] = test system: Candida dubliniensis; experiment: Antifungal activity against Candida dubliniensis after 24 to 72 hrs by broth microdilution method; assay type: functional; summary of the method: as §1
[16] = Antifungal activity against Paecilomyces lilacinus 05-200601 after 24 to 72 hrs by broth microdilution method; assay type: functional; settings: Purpureocillium lilacinum
Summary of the method: (§3)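 Mold isolates subcultured on potato dextrose agar, then tested by CLSI M38-A2 broth microdilution in RPMI 1640 (L-glutamine, no bicarbonate) buffered to pH 7.0 with 0.165 M MOPS. Compounds were dissolved in water and tested at a final 0.175–87.5 μM. Plates were incubated at 35°C. MIC was read visually as the lowest concentration giving 100% inhibition versus the growth control. Each isolate was run in duplicate in two independent experiments.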

[17] = test system: Rhizopus arrhizus; experiment: Antifungal activity against Rhizopus oryzae 05-203111 after 24 to 72 hrs by broth microdilution method; assay type: functional; summary of the method: as §3
[18] = test system: Aspergillus flavus; experiment: Antifungal activity against Aspergillus flavus ATCC 204304 after 24 to 72 hrs by broth microdilution method; assay type: functional; summary of the method: as §1
[19] = test system: Aspergillus flavus; experiment: Antifungal activity against Aspergillus flavus 05-203758 after 24 to 72 hrs by broth microdilution method; assay type: functional; summary of the method: as §1
[20] = test system: Aspergillus terreus; experiment: Antifungal activity against Aspergillus terreus 05-202844 after 24 to 72 hrs by broth microdilution method; assay type: functional; summary of the method: as §1
[21] = test system: Lomentospora prolificans; experiment: Antifungal activity against Scedosporium prolificans 05-203060 after 24 to 72 hrs by broth microdilution method; assay type: functional; summary of the method: as §3
[22] = test system: Scedosporium apiospermum; experiment: Antifungal activity against Scedosporium apiospermum 05-203100 after 24 to 72 hrs by broth microdilution method; assay type: functional; summary of the method: as §3
[23] = test system: Cunninghamella bertholletiae; experiment: Antifungal activity against Cunninghamella bertholletiae 99-12187 after 24 to 72 hrs by broth microdilution method; assay type: functional; summary of the method: as §1
[24] = test system: Lichtheimia corymbifera; experiment: Antifungal activity against Absidia corymbifera 04-200170 after 24 to 72 hrs by broth microdilution method; assay type: functional; summary of the method: as §1
[25] = test system: Cryptococcus gattii species complex; experiment: Antifungal activity against Cryptococcus gattii 05-200122 after 24 to 72 hrs by broth microdilution method; assay type: functional, Cryptococcus bacillisporus; summary of the method: as §1
[26] = test system: Cryptococcus neoformans; experiment: Antifungal activity against Cryptococcus neoformans 05-202523 after 24 to 72 hrs by broth microdilution method; assay type: functional; summary of the method: as §1
[27] = test system: Cryptococcus neoformans; experiment: Antifungal activity against Cryptococcus neoformans ATCC 90112 after 24 to 72 hrs by broth microdilution method; assay type: functional; summary of the method: as §1
[28] = test system: Candida tropicalis; experiment: Antifungal activity against Candida tropicalis 04-202361 after 24 to 72 hrs by broth microdilution method; assay type: functional; summary of the method: as §1
[29] = test system: Candida parapsilosis; experiment: Antifungal activity against Candida parapsilosis ATCC 22019 after 24 to 72 hrs by broth microdilution method; assay type: functional; settings: Lodderomyces parapsilosis; summary of the method: as §1
[30] = test system: Pichia kudriavzevii; experiment: Antifungal activity against Candida krusei ATCC 6258 after 24 to 72 hrs by broth microdilution method; assay type: functional; summary of the method: as §1
[31] = test system: Candida albicans; experiment: Antifungal activity against Candida albicans ATCC 10231 after 24 to 72 hrs by broth microdilution method; assay type: functional; summary of the method: as §1
[32] = test system: Candida albicans; experiment: Antifungal activity against Candida albicans ATCC 90028 after 24 to 72 hrs by broth microdilution method; assay type: functional; summary of the method: as §1
[33] = test system: Clavispora lusitaniae; experiment: Antifungal activity against Candida lusitaniae after 24 to 72 hrs by broth microdilution method; assay type: functional; summary of the method: as §1
[34] = Antifungal activity against Exophiala jeanselmei 03-200268 after 24 to 72 hrs by broth microdilution method; assay type: functional; summary of the method: as §1

Structure (SMILES): C=CCCCc1cc[n+](CCCCCCCCCCCC[n+]2ccc(CCCC=C)cc2)cc1.[Cl-].[Cl-]
- MIC [1]: 3.83 µg/mL
- MIC50 [1]: 2.94 µg/mL
- MIC90 [1]: 5.87 µg/mL
- MFC50 [2]: 0.75 µg/mL
- MFC90 [2]: 1.47 µg/mL
- MFC ([2]; Candida tropicalis): 0.37 µg/mL
- MFC50 [3]: 23.5 µg/mL
- MFC90 [3]: 23.5 µg/mL
- MFC ([3]; Lodderomyces parapsilosis): 23.5 µg/mL
- MFC50 [4]: 5.87 µg/mL
- MFC90 [4]: 11.74 µg/mL
- MFC ([4]; Pichia kudriavzevii): 0.75 µg/mL
- MFC50 [5]: 1.47 µg/mL
- MFC90 [5]: 5.87 µg/mL
- MFC ([5]; Meyerozyma guilliermondii): 0.75 µg/mL
- MFC50 [6]: 2.93 µg/mL
- MFC90 [6]: 5.87 µg/mL
- MFC ([6]; Clavispora lusitaniae): 1.47 µg/mL
- MFC50 [7]: 5.87 µg/mL
- MFC90 [7]: 11.74 µg/mL
- MFC ([7]; Cryptococcus neoformans): 2.94 µg/mL
- MFC50 [8]: 2.94 µg/mL
- MFC90 [8]: 2.94 µg/mL
- MFC ([8]; Cryptococcus gattii species complex): 2.94 µg/mL
- HC50 [9]: > 129 µM
- IC50 [9]: > 48 µM
- MFC [10]: 23.7 µg/mL
- MIC [11]: 1.28 µg/mL
- MIC50 [11]: 1.47 µg/mL
- MIC90 [11]: 1.47 µg/mL
- MIC [12]: 0.746 µg/mL
- MIC50 [12]: 0.75 µg/mL
- MIC90 [12]: 1.47 µg/mL
- MIC [13]: 0.975 µg/mL
- MIC50 [13]: 1.47 µg/mL
- MIC90 [13]: 1.47 µg/mL
- MIC [14]: 23.5 µg/mL
- MIC50 [14]: 23.5 µg/mL
- MIC90 [14]: 23.5 µg/mL
- MIC [15]: 2.22 µg/mL
- MIC50 [15]: 1.47 µg/mL
- MIC90 [15]: 2.93 µg/mL
- MIC [16]: > 47.3 µg/mL
- MIC [17]: 5.9 µg/mL
- MIC [18]: > 47.3 µg/mL
- MIC [19]: > 47.3 µg/mL
- MIC [20]: 1.48 µg/mL
- MIC [21]: 1.48 µg/mL
- MIC [22]: 11.8 µg/mL
- MIC [23]: > 47.3 µg/mL
- MIC [24]: > 47.3 µg/mL
- MIC [25]: 1.48 µg/mL
- MIC [26]: 11.8 µg/mL
- MIC [27]: 11.8 µg/mL
- MIC [28]: 1.48 µg/mL
- MIC [29]: 1.48 µg/mL
- MIC [30]: 5.9 µg/mL
- MIC [31]: 1.48 µg/mL
- MIC [32]: 1.48 µg/mL
- MIC [33]: 2.74 µg/mL
- MIC50 [33]: 2.93 µg/mL
- MIC90 [33]: 2.93 µg/mL
- MIC [34]: 5.9 µg/mL
